# Measured values of several laboratories.
# Compare with care: the assays were run in different laboratories.
Compound,tested on,assay,test system,conditions,quantity,value
CCOP(=O)(OCC)[C@@H]1C[C@@H](n2cc(-c3ccccc3)nn2)ON1C (racemic),human T-lymphocyte,cell growth or viability,,72 h,CC50,> 250 µM
O=C(c1ccc(Oc2ccccc2)cc1Cl)c1c[nH]c2ncnc(N[C@@H]3CC[C@@H](CO)OC3)c12,,,"cynomolgus monkey, plasma","oral, 10 mg/kg, single dose",AUC(0-t),82700 ng·h/mL
COc1ccc2nccc(N3CCc4c(cc(Cn5ccnc5)cc4-c4cn(C)nc4C(F)(F)F)C3=O)c2c1,,,"male CD-1 mouse, plasma","intravenous, 3 mg/kg",MRT(0-inf),0.6 h
c1ccc(-c2nc(N3CCC(c4ccccn4)C3)c3ccccc3n2)nc1 (stereo not shown),,,"female BALB/c mouse, plasma","oral, 12.5 mg/kg",MRT(0-inf),5.9 h
CN(C(=O)n1cnc(-c2ccc[n+]([O-])c2)c1)C1CCCCC1,,,"male cynomolgus monkey, plasma","oral, 0.3 mg/kg",AUC(0-t),452 ng·h/mL
COc1cc(OC)c2nccc(N3CCc4c(cc(Cn5ccnc5)cc4-c4cn(C)nc4C(F)(F)F)C3=O)c2c1,,,"male CD-1 mouse, plasma","intravenous, 3 mg/kg",MRT(0-inf),0.5 h
CCOP(=O)(OCC)[C@@H]1C[C@@H](n2cc(-c3ccccc3F)nn2)ON1C,human T-lymphocyte,cell growth or viability,,72 h,CC50,> 250 µM
CCN(CC)C(=O)[C@@]1(c2ccccc2)C[C@H]1CN,,,"male cynomolgus monkey, plasma","oral, 30 mg/kg",AUC(0-t),40000 ng·h/mL
Cc1ccc2cncc(N3CCc4c(cc(Cn5ccnc5)cc4-c4cn(C)nc4C(F)(F)F)C3=O)c2c1,,,"male CD-1 mouse, plasma","oral, 50 mg/kg",MRT(0-inf),3.5 h
Nc1cc(CNC(=O)c2cc3[nH]ccc3cc2Cl)cc(C(F)(F)F)c1,HEK-293T,cell growth or viability,,"100 µM, 24 h",viability,< 50%
